As usually defined, the IC50 is the concentration needed to halve the response being measured.

Type in all cases: functional, cell-based
The test system of test [1] is XF498. The test can be described thus: Concentration required for inhibiting proliferation of human brain tumor cell line XF 498 after 72 hr of incubation was determined. The conditions noted are these: XF498, 72 h. A digest of the protocol:
(§1)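 SRB assay. Cells were passaged with trypsin-EDTA, seeded at 1–2 · 10^4 cells/well and grown for 24 h. Compounds dissolved in culture medium were added in triplicate and incubated 48 h at 37 C, 5% CO2. Cells were fixed with 10% cold TCA, stained with 0.4% SRB in 1% acetic acid, and the dye was solubilized in 10 mM Tris base (pH 10.5). Absorbance was read at 520 nm. IC50 is the concentration giving 50% inhibition.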

The test system of the next test is HCT-15. Description: Concentration required for inhibiting proliferation of human colon tumor cell line HCT-15 after 72 hr of incubation was determined. The conditions noted are these: HCT-15, 72 h. Put shortly: as §1
The test system of test [2] is SK-MEL-2. Description: Concentration required for inhibiting proliferation of human melanoma tumor cell line SK-MEL-2 after 72 hr of incubation was determined. The conditions noted are these: SK-MEL-2, 72 h. Put shortly: as §1
The next test concerns A549. Description: Concentration required for inhibiting proliferation of human lung tumor cell line A549 after 72 hr of incubation was determined. The conditions noted are these: A549, 72 h. A digest of the protocol:
as §1

The test system of the next test is SK-OV-3. The test can be described thus: Concentration required for inhibiting proliferation of human ovarian tumor cell line SK-OV-3 after 72 hr of incubation was determined. The conditions noted are these: SK-OV-3, 72 h. Put shortly: as §1
In test [3] the test system is XF498. The test can be described thus: Concentration required for inhibiting proliferation of human brain tumor cell line XF 498 by 50% after 72 hr of incubation was determined. The conditions noted are these: XF498, 72 h. Put shortly:
as §1

The subject of test [4] is SK-MEL-2. Description: Concentration required for inhibiting proliferation of human melanoma tumor cell line SK-MEL-2 by 50% after 72 hr of incubation was determined. The conditions noted are these: SK-MEL-2, 72 h. A digest of the protocol: as §1

In the case of `CCC1(c2ccccc2)CC(=O)C(C2CC(c3ccc(OCc4ccc(C(F)(F)F)cc4)cc3)Cc3ccccc32)=C(O)O1` (stereo not given), the IC50 in the test on XF498 [1], in the test on HCT-15, with SK-MEL-2 [2], with A549 and in the test on SK-OV-3 was above 10 µM throughout.
On to `CCC1(c2ccccc2)CC(=O)C(C2CC(c3ccc(OC)cc3)Cc3ccccc32)=C(O)O1` (stereo not given), for which the half-inhibitory concentration (IC50) with XF498 [1], in the test on HCT-15, with SK-MEL-2 [2], with A549 and with SK-OV-3 was above 10 µM each time.
As to `CCC1(c2ccccc2)CC(=O)C(C2CC(c3ccc(-c4ccc(Br)cc4)cc3)Cc3ccccc32)=C(O)O1` (stereo not given), the IC50 in the test on XF498 [1], in the test with HCT-15, in the test on SK-MEL-2 [2], with A549 and in the test with SK-OV-3 was above 10 µM throughout.
Regarding `COc1cc([C@@H]2c3cc4c(cc3[C@@H](O[C@@H]3O[C@@H]5CO[C@@H](C)O[C@H]5[C@H](O)[C@H]3O)[C@H]3COC(=O)[C@H]23)OCO4)cc(OC)c1O` [ETOPOSIDE], the IC50 amounted to 1.45 µM in the test with HCT-15; 3.14 µM in the test with XF498 [3]; 1.06 µM with A549; 3.46 µM with SK-OV-3; 4.13 µM in the test with SK-MEL-2 [4].
As to `CC1(c2ccccc2)CC(=O)C(C(CC(=O)c2ccc(-c3ccc(Br)cc3)cc2)c2ccccc2)=C(O)O1` (stereo not given), the IC50 in the test on XF498 [1] was 6.73 µM; with HCT-15 it was 8.59 µM; in the test with SK-MEL-2 [2], 8.54 µM; in the test on A549, 9.18 µM; in the test on SK-OV-3, 5.69 µM.
With `CCCC1(CCc2ccccc2)CC(=O)C(C2CC(c3ccc(-c4ccc(Br)cc4)cc3)Cc3ccccc32)=C(O)O1` (stereo not given), the IC50 in the test with XF498 [1], with HCT-15, in the test on SK-MEL-2 [2], in the test with A549 and in the test on SK-OV-3 was above 10 µM each time.
Regarding `CCCC1(c2ccccc2)CC(=O)C(C(CC(=O)c2ccc(-c3ccc(Br)cc3)cc2)c2ccccc2)=C(O)O1` (stereo not given), the IC50 in the test with XF498 [1], with HCT-15, with SK-MEL-2 [2], in the test on A549 and with SK-OV-3 was above 10 µM throughout.
Regarding `CC1(c2ccccc2)CC(=O)C(C2CC(c3ccc(-c4ccc(Br)cc4)cc3)Cc3ccccc32)=C(O)O1` (stereo not given), the IC50 in the test on XF498 [1] was 1.36 µM; in the test on HCT-15, 1.31 µM; with SK-MEL-2 [2], 2.05 µM; in the test with A549, 1.83 µM; in the test with SK-OV-3, 1.8 µM.
For `CCC1(c2ccccc2)CC(=O)C(C(CC(=O)c2ccc(-c3ccc(Br)cc3)cc2)c2ccccc2)=C(O)O1` (stereo not given) the same measures were 6.59 µM, 6.71 µM, 8.51 µM, 8.13 µM and 5.74 µM.
For `COc1ccc(C2Cc3ccccc3C(C3=C(O)OC(C)(c4ccccc4)CC3=O)C2)cc1` (stereo not given) the same measures were above 10 µM, above 10 µM, above 10 µM, above 10 µM and above 10 µM.

For the origin of these results see ChEMBL document CHEMBL1138019, “Synthesis and antitumor activity of 4-hydroxycoumarin derivatives” (Bioorg Med Chem Lett, 2004).
